In paper PMC9136965 (ACS Central Science, 2022):
In brackets after ≈: the same amount, converted by molar mass. Read-outs that look alike come from different tables or passages of the source.

How the values were obtained:
B. subtilis 168 cells = assay: Bright-field microscopy of cell morphology; format: cell-based, Bacillus subtilis; details: B. subtilis 168, bright-field microscopy, Figure 5A
B. subtilis 168 = assay: Cell lytic assay; format: cell-based, Bacillus subtilis; details: B. subtilis 168, LB, 4× MIC, OD600 at 37 °C, n = 3, Figure 5B
Summary of the method: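 B. subtilis 168 cultures exposed to test compounds or reference antibiotics to tell lysis from growth arrest. Triplicate experiments (n = 3); values plotted as means with standard deviation (s.d.).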

Molecule | MIC (M. tuberculosis H37Ra; H37Ra) | growth morphology of treated cells (B. subtilis 168 cells) | MIC (M. tuberculosis H37Ra) | bacteriostatic or lytic action (B. subtilis 168)
CN[C@H](CC(C)C)C(=O)N[C@H]1C(=O)N[C@@H](CC(N)=O)C(=O)N[C@H]2C(=O)N[C@H]3C(=O)N[C@H](C(=O)N[C@H](C(=O)O)c4cc(O)cc(O)c4-c4cc3ccc4O)[C@H](O)c3ccc(c(Cl)c3)Oc3cc2cc(c3O[C@@H]2O[C@H](CO)[C@@H](O)[C@H](O)[C@H]2O[C@H]2C[C@](C)(N)[C@H](O)[C@H](C)O2)Oc2ccc(cc2Cl)[C@H]1O [vancomycin] | 2 µg/mL (≈ 1.38 µM) |  |  | 
complestatin |  | extended and twisted phenotype | >128 µg/mL | bacteriostatic
corbomycin |  | extended and twisted phenotype |  | bacteriostatic
